UHRF1 binding: human UHRF1 methylated DNA binding inhibitors; UHRF1 binding to methylated oligo, TR-FRET; inhibition, % at 4.4 µM; 370,000 compounds, 0.75% hits; in the data active means inhibition above about 21%;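 further: UHRF1 SRA domain binding a hemimethylated CpG hairpin DNA probe; 0% = median of test compound wells and 100% = reference inhibitor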
LEDGF integ inh: blocks HIV-1 LEDGF/p75-dependent DNA integration; TR-FRET IN-LEDGF/p75 DNA integration, Eu/Cy5; inhibition, % at 3.7 µM; 370,000 compounds, 0.64% hits;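 active means inhibition above the screen-wide mean plus 3 SD, cut at about 13% in these data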;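 further: signal is the Cy5 over europium emission ratio at 671 and 618 nm; 0% = plate median of compound wells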
CSN deneddyl inh: CSN deneddylation inhibition. inhibition, % at 12.5 µM. Q92905. 360,000 compounds, 0.38% hits. AID 651999. Purified CSN, SCF-Nedd8-OG deneddylation, fluorescence polarization;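 active means pattern-corrected inhibition above about 35%, with an unprinted fluorescence ratio check between 0.5 and 1.5, limit read from the data, passing the limit was not always enough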;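 further: 0% = enzyme with substrate and 100% = substrate without enzyme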
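Material: purified human Csn5 enzyme expressed in HEK293T cells / Medium: Tris buffer pH 7.5, NaCl, DTT, Tween-20, trehalose, ovalbumin / Compound dosing: 12.5 µM single point / Schedule: 90 min incubation of compound, enzyme and substrate at room temperature / Signal: fluorescence polarization of the substrate / Control set: no-enzyme wells high, enzyme-with-substrate wells low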
ATG4B inh: ATG4B (human) cysteine protease inhibition. 340,000 compounds, 0.51% hits. inhibition, % at 8.33 µM. ATG4B cleavage of LC3-PLA2, NBD-HPC fluorescence, 1 h. Q9Y4P1; in the data active means inhibition above about 40%
rCAG binder: binds r(CAG) RNA repeats; r(CAG) RNA repeat, TO-PRO-1 dye displacement fluorescence; inhibition, % at 3 µM; 370,000 compounds, 1.3% hits;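 active means inhibition above the plate cutoff, the mean of all test compounds on that plate plus 3 SD, cut at about 35% in these data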;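 further: 0% = DMSO alone and 100% = 100 µM mitoxantrone as full dye displacement; higher means more dye released from RNA so lower well fluorescence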
MBD2 DNA inh: MBD2-methylated oligo binding inhibition; TR-FRET, MBD2 binding to methylated oligonucleotide; inhibition, % at 4.4 µM; 370,000 compounds, 0.31% hits; AID 686964; in the data active means inhibition above about 13%
Target sequence (Q9UBB5 whole entry, looked up): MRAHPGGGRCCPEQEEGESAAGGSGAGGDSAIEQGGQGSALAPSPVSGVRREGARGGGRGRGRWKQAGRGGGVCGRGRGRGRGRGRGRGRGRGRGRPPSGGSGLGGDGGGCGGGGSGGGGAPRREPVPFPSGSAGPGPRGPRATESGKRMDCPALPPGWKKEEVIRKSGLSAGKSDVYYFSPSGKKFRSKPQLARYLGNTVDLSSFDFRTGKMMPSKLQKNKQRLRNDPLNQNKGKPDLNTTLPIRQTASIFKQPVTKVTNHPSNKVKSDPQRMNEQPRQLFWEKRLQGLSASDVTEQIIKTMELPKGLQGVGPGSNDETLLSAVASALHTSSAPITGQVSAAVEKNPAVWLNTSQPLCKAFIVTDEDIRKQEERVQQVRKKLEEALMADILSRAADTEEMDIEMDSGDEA
ATG4B conf: confirmation of human ATG4B inhibitors; shares compounds with ATG4B inh; ATG4B protease fluorescent substrate cleavage assay; inhibition, % at 8.33 µM; 320 compounds, 92% hits; AID 504757; in the data active means inhibition above about 39%
PLA2 ctr: counter-screen for ATG4B inhibitors: human phospholipase A2; shares compounds with ATG4B inh; purified PLA2, NBD-C6-HPC fluorescence, 45 min; inhibition, % at 8.33 µM; 1,600 compounds, 66% hits; in the data active means inhibition above about 50%
Target sequence (P04054 whole entry, looked up): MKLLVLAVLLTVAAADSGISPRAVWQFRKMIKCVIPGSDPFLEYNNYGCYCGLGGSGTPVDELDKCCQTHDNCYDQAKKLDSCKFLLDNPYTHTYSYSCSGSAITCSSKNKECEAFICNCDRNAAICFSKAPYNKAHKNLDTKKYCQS
rCAG bind conf: r(CAG) RNA repeat binding, confirmation; shares compounds with rCAG binder; TO-PRO-1 dye displacement fluorescence; inhibition, % at 3 µM; 4,300 compounds, 70% hits; AID 652065;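 active means inhibition above a per-plate cutoff, the mean inhibition of sample wells plus 3 SD, cut at about 35% in these data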;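 further: loss of TO-PRO-1 fluorescence as compound displaces dye from 1x1 AA loop RNA; 0% = DMSO only wells and 100% = 100 µM mitoxantrone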
dCAG dye counter: DNA CAG dye complex inhibition counter-screen. shares compounds with rCAG binder. d(CAG) DNA oligo TO-PRO-1 dye displacement, fluorescence. inhibition, % at 3 µM. 4,300 compounds, 94% hits. AID 652068;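 active means inhibition above its plate's cutoff, the mean test-well inhibition plus 3 SD, cut at about 4.8% in these data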;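 further: 0% = DNA dye mix with DMSO and 100% = 100 µM mitoxantrone; hits displace the dye from DNA and so lower well fluorescence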
dCAG dye DR: counter-screen for rCAG binders: inhibitors of DNA CAG TO-PRO-1 complex; 250 compounds, 20% hits; shares compounds with rCAG binder; AID 686960; IC50, µM; DNA CAG/GTC duplex TO-PRO-1 dye displacement fluorescence; in the data active means IC50 below about 10 µM
CSN deneddyl val: Csn5 (human) deneddylation inhibition, single-concentration validation | shares compounds with CSN deneddyl inh | Csn5 deneddylation of SCF-Nedd8OG, fluorescence polarization, 90 min | inhibition, % at 16.6 µM | 540 compounds, 62% hits; in the data active means inhibition above about 50%;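 further: 0% = DMSO with enzyme and 100% = no enzyme wells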
MMP-2 counter: MMP-2 (human) inhibition, counter-screen for CSN hits. shares compounds with CSN deneddyl inh. recombinant MMP-2, FRET substrate fluorescence, 60 min. AID 720655. inhibition, % at 16.6 µM. 540 compounds, 33% hits;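 active means corrected plate-normalized z-score of 5 or more, or -5 or less, or inhibition of 15% or more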;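 further: plate controls were DMSO wells with enzyme for no effect and buffer wells lacking MMP-2 for full effect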
Thrombin cntr: blocks bovine thrombin in a CSN deneddylation counter-screen. inhibition, % at 16.6 µM. shares compounds with CSN deneddyl inh. AID 720656. bovine thrombin cleavage of Ub4-pepOG, fluorescence polarization. 540 compounds, 49% hits;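 active means inhibition at or above a set limit, with a fluorescence interference ratio between 0.5 and a set maximum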
UHRF1 DNA bind: UHRF1 methyl-oligo binding inhibition as MBD2 counter-screen; shares compounds with MBD2 DNA inh; UHRF1 binding to methylated oligonucleotide, TR-FRET; inhibition, % at 4.4 µM; 1,000 compounds, 25% hits; in the data active means inhibition above about 21%;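 further: UHRF1 SRA domain binding a labeled hemimethylated CpG hairpin DNA; 0% = vehicle only and 100% = reference inhibitor with vehicle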
MBD2 confirm: confirmation of human MBD2-DBD methylated oligonucleotide binding inhibitors; shares compounds with MBD2 DNA inh; TR-FRET MBD2-DBD binding to methylated oligonucleotide; inhibition, % at 4.4 µM; 1,000 compounds, 26% hits; AID 720531
IN multimer up: HIV-1 integrase multimerization activation, counter-screen | shares compounds with LEDGF integ inh | TR-FRET HIV-1 integrase multimerization, biochemical | activation, % at 7.7 µM | 2,000 compounds, 17% hits | AID 1053131; in the data active means activation above about 8.9%
TR-FRET interf: TR-FRET optical interference, LEDGF/p75 integration counter-screen | shares compounds with LEDGF integ inh | AID 1053135 | TR-FRET optical interference counterscreen, HIV-1 IN multimerization | inhibition, % at 7.7 µM | 2,000 tested, under 10 active;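 active means inhibition above the mean over all tested compounds plus 3 SD, which no compound reached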;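 further: 0% = integrase with antibodies and DMSO and 100% = antibodies without integrase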
LEDGF integ conf: LEDGF/p75-dependent HIV-1 integration inhibition, confirmation | shares compounds with LEDGF integ inh | TR-FRET LEDGF/p75-dependent HIV-1 integration, biochemical | inhibition, % at 3.7 µM | 2,000 compounds, 36% hits | AID 1053136
* hit, by the source's call; · = not tested or not shown. The list is not random: actives were taken first. Their share in the collection is about 3.1%. Unless noted, no stated cut-off is given here; in the data, active means inhibition above about 14%; inactive means the rest.

SMILES	UHRF1 binding	LEDGF integ inh	CSN deneddyl inh	ATG4B inh	rCAG binder	MBD2 DNA inh	PLA2 ctr	rCAG bind conf	dCAG dye counter	IN multimer up	TR-FRET interf	LEDGF integ conf	others
O=C1C=C(N2CCOCC2)c2ccccc2C1=O	2	22*	30	64*	6	-12	-19	·	·	3	-11	72*	ATG4B conf=53*
S=C(NCc1ccccc1)NCc1cccc(CNC(=S)NCc2ccccc2)c1	-6	44*	0	68*	6	2	77*	·	·	1	-7	-11
O=C(O)/C=C/c1cn(Cc2ccccc2)nc1-c1ccccc1	-1	1	1	-2	0	-2	·	·	·	·	·	·
O=C(CN(Cc1ccccc1)S(=O)(=O)c1ccccc1)N/N=C/c1ccccc1C(=O)O	1	-1	4	9	18	5	·	·	·	·	·	·
COc1cc(/C=C2\C(=N)N3N=C(N4CCOCC4)SC3=NC2=O)ccc1OC(=O)c1ccccc1	0	2	2	10	27	-2	·	·	·	·	·	·
O=C(CCN1C(=O)/C(=C/c2ccco2)SC1=S)Nc1ccc(O)cc1C(=O)O	95*	78*	43*	43*	93*	68*	0	70*	27*	19*	-98	46*	dCAG dye DR=7.3*;CSN deneddyl val=77*;MMP-2 counter=14;Thrombin cntr=10;UHRF1 DNA bind=38*;MBD2 confirm=8
Cc1cccc(Cc2cnc(N3C(=N)SC(c4ccccc4)C3=O)s2)c1 (stereo unspecified)	-2	2	3	50*	40*	-1	43	53*	18*	·	·	·

Assay outcomes: PubChem, several laboratories
